Bioassay records from PubChem.
SENP6 block: inhibitors of human SENP6 protease; Q9GZR1; AID 2599; Recombinant SENP6 catalytic domain, aminoluciferin luminescence; 1.8% of 330,000 active; inhibition, % at 10 µM;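 active means inhibition above about 50% at the single tested dose, limit read from the data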
Target sequence (Q9GZR1 628-1112 limits assumed): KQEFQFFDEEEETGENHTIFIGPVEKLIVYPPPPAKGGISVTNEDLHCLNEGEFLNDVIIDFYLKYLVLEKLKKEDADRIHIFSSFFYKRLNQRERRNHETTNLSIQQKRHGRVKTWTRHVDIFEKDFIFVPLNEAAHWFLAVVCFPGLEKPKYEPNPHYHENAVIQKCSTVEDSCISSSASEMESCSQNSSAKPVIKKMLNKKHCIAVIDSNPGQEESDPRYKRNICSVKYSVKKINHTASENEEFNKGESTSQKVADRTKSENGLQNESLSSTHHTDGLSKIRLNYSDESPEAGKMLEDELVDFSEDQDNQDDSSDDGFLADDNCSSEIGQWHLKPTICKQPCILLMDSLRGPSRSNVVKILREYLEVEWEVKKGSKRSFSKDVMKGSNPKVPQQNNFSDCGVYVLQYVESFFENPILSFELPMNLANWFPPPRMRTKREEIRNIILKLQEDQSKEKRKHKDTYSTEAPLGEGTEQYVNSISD
SENP1 FRET inh: blocks the human SENP1 SUMO protease catalytic domain; inhibition, % at 10 µM; AID 624204; Q9P0U3; recombinant SENP1 catalytic domain, CyPet-SUMO1-YPet FRET cleavage; 0.21% of 360,000 active;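 active means inhibition at least 30% at 10 µM, raw YFP signal under a set limit, fluorescence ratio 0.5 to 1.5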
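Compound: 10 µM single point, 0.5% DMSO; Test system: hSENP1 catalytic domain, recombinant; Timing: 50 min reaction at room temperature; Technique: FRET, CFP and YFP emission; Control set: no-enzyme wells low, DMSO-plus-enzyme wells high control.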
SENP8 block-1: inhibitors of human SENP8 protease | 0.64% of 360,000 active | Q96LD8 | AID 602440 | recombinant SENP8, Nedd8 substrate fluorescence | inhibition, % at 20 µM; in the data active means inhibition mostly above about 40%, no sharp cut-off; inactive means mostly below about 27%
SENP7 block: inhibitors of human SENP7 protease | Q9BQF6 | recombinant SENP7, Z-RLRGG-aminoluciferin luminescence, 40 min | inhibition, % at 5 µM | 1.5% of 330,000 active | AID 434973;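 active means inhibition above about 50% at the single test dose, limit read from the data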
SENP8 block-2: blocks the human protease SENP8 | Q96LD8 | purified SENP8, Z-RLRGG-aminoluciferin cleavage, luminescence | inhibition, % at 10 µM | 1.2% of 330,000 active; in the data active means inhibition above about 50%
SENP1 conf: SENP1 (human) inhibition, single concentration confirmation. shares compounds with SENP1 FRET inh. recombinant SENP1, CyPet-SUMO1-YPet FRET cleavage. inhibition, % at 10 µM. 34% of 520 active. AID 651678; in the data active means inhibition mostly above about 35%, no sharp cut-off; inactive means mostly below about 32%
SENP1 kin conf: SENP1 (human) inhibition, kinetic confirmation; shares compounds with SENP1 FRET inh; recombinant SENP1, CyPet-SUMO1-YPet FRET kinetic cleavage; inhibition, % at 10 µM; 26% of 520 active; AID 651690; in the data active means inhibition mostly above about 32%, no sharp cut-off; inactive means mostly below about 29%
Numbers stand for hits; . = inactive; / = no result shown. Only some compounds are listed: those with a hit (about 2.5% of all), similar ones and a draw of the others.

SMILES	SENP6 block	SENP1 FRET inh	SENP8 block-1	SENP7 block	SENP8 block-2	SENP1 conf	SENP1 kin conf
CCOc1ccc2nc(NC(=O)COC)sc2c1	.	.	.	.	.	/	/
Clc1ccc(-c2nc3ncccn3c2Nc2ccc3c(c2)OCO3)cc1	.	.	.	.	.	/	/
CCCNc1nc2ccccc2n2c(C)nnc12	.	31	.	.	.	.	.
Cn1c(=O)c2[nH]c(-c3ccccc3Cl)c(O)c2n(C)c1=O	.	31.6	.	.	.	.	.
CCOc1ccc(NC(=O)c2ccc(Br)o2)c([N+](=O)[O-])c1	.	32.0	.	.	.	.	.
COc1ccc(OC)c(CCNC(=O)c2ccc3c(=O)[nH]c4c(C(=O)NC(C)C)sc(=S)n4c3c2)c1	.	50	.	.	.	41	40
Nc1ccc(-c2nc3ccc(-c4nc5ccccc5o4)cc3[nH]2)cc1	.	.	.	.	.	/	/
CCN(CC(=O)Nc1ccc(NC(C)=O)cc1)C(=O)CSc1ncnc2sc(C)c(C)c12	.	41.2	.	.	.	89.0	68.3
COc1cc(/C=C2/SC(=S)N(CC(=O)O)C2=O)ccc1OC(=O)c1ccco1	.	32	.	.	.	84	65
Nc1c2c(nc3cccc(Cl)c13)N(c1ccccc1)CC2	.	55.0	.	.	.	.	.
O=C(C[n+]1cccc(/C=N/O)c1)NC(=O)Nc1ccccc1	/	.	.	/	/	/	/
COc1ccc(C(=O)C(C)[n+]2ccc(C)c3ccccc32)cc1[N+](=O)[O-] (centres undefined)	.	78	.	.	.	.	.
Cc1cnc(C(=O)Nc2ccccc2-c2ccc(C)o2)cn1	.	40	.	.	.	.	.
COc1cc(CN2CCNC(=O)C2CC(=O)N(C)CCCN2CCOCC2)cc(OC)c1 (centres undefined)	.	.	.	.	.	/	/
C[C@@H]1CN([C@H](C)CO)C(=O)CCCn2nncc2CO[C@H]1CN(C)C(=O)c1ccc(N2CCN(C)CC2)cc1	/	.	.	/	/	/	/
CCN(CC(=O)Nc1ccc(NC(C)=O)cc1)C(=O)CCCc1nc2ccccc2s1	.	.	.	.	.	/	/
COc1ccc(CNS(=O)(=O)CCNC(=O)c2ccc(OC)cc2)cc1	.	.	.	.	.	/	/
C=CCN1C=C2C(=O)C(C)(OC(=O)c3cnc4ccccc4n3)C(=O)C=C2C=C1/C=C/COC (centres undefined)	.	.	.	.	.	/	/
Cc1c(-n2cc(C(=O)c3cc(Cl)ccc3O)cc(C#N)c2=O)c(=O)n(-c2ccccc2)n1C	.	61	.	.	.	53	40
Clc1cccc(Cl)c1C[n+]1ccc2ccccc2c1	.	68	.	.	.	.	.
O=c1c2ccccc2nc(/C=C/c2cc(Br)ccc2O)n1CCO	.	75.9	.	.	.	83.6	45.0
CSc1ccccc1C(=O)Nc1ncc(C)s1	.	.	.	.	.	/	/
CC(C)c1csc(CN2CCN(Cc3ccc(F)cc3)C(CCO)C2)n1 (centres undefined)	.	.	.	.	.	/	/
COc1ccc(-c2ccc3c(c2)S(=O)(=O)c2cccc(C(=O)NCCOc4ccccc4)c2C3=O)cc1OC	.	59	.	.	.	68	49
COc1ccc2sc(/C=C/c3ccccc3O)[n+](C)c2c1	/	39	.	/	/	58	40
SMILES	SENP6 block	SENP1 FRET inh	SENP8 block-1	SENP7 block	SENP8 block-2	SENP1 conf	SENP1 kin conf
Cc1ccc(-c2nc3ncccn3c2Nc2ccc3c(c2)OCO3)o1	.	43	.	.	.	.	.
CCc1cccc(CC)c1-n1c(SCC(=O)N2CCc3ccccc3C2)nnc1-c1cccnc1	.	37	.	.	.	.	.
CCn1c(Sc2ccc([N+](=O)[O-])cn2)nnc1-c1ccco1	.	.	.	.	.	/	/
CC(=NNc1ccc([N+](=O)[O-])cn1)c1ccc(N)cc1	/	41	58	/	/	.	.
O=C(Nc1cccc2cccnc12)c1ccc2c(c1)OCCO2	.	.	.	.	.	/	/
O=C(NCC[C@@H]1CC[C@@H](NS(=O)(=O)Cc2ccccc2)[C@@H](CO)O1)C1CC1	/	.	.	/	/	/	/
O=C(C[n+]1cc(Br)cc2ccccc21)c1ccc(Br)cc1	.	52	.	.	.	.	.
Fc1cc2[nH]c(=S)[nH]c2c(Br)c1N1CCSCC1	.	.	.	.	.	/	/
Cn1c(=O)c2[nH]c(-c3ccccc3)c(O)c2n(C)c1=O	.	60.0	.	.	.	56.2	54.1
NS(=O)(=O)c1ccc(CNC(=S)NCc2ccc(F)cc2)cc1	.	.	.	.	.	/	/
Nc1ccc2c(c1)-c1ccc(F)cc1C2=O	/	82.1	.	/	/	49.3	.
CCOc1ccccc1/C=C(\C#N)C1=CCCC1	.	.	.	.	.	/	/
O=C(O)c1ccc(N/N=C/c2cccc3nccnc23)cc1	.	53	.	.	.	46	39
O=C(N/N=C/c1sc2ccccc2c1O)c1cccc2ccccc12	/	.	.	/	/	/	/
CN1CCN(S(=O)(=O)c2ccc3c(c2)oc(=O)n3C)CC1	.	33	.	.	.	.	.
Cc1cc2c(SCC(=O)NC3CCCC3)ncnc2s1	.	.	.	.	.	/	/
C=CCOCCN(CC)CC	/	.	.	/	/	/	/
CCN(C(=O)COC(=O)c1ccc(N2C(=O)c3ccccc3C2=O)cc1)C1CCS(=O)(=O)C1 (centres undefined)	.	.	.	.	.	/	/
Cc1c(C(=O)N(CCO)Cc2ccccc2)oc2c(F)cccc12	.	.	.	.	.	/	/
NC(=O)C[n+]1cccc2ccccc21	.	39.4	.	.	.	.	.
CCOC(=O)C1CCCN(C2=NC(=O)/C(=C/c3ccc(O)c(OC)c3)S2)C1 (centres undefined)	.	69.0	.	.	.	110.2	66.4
NC(=S)c1cc2ccc(O)cc2oc1=O	/	.	.	/	/	/	/
CC1(C(=O)NS(=O)(=O)c2ccc3c(c2)CCO3)CCN1C(=O)CCC1CCCC1 (centres undefined)	/	.	.	/	/	/	/
COc1ccc(-c2csc(C(C)(NC(C)=O)c3ccccc3)n2)cn1 (centres undefined)	/	.	.	/	/	/	/
COc1ccc(NS(=O)(=O)c2cccc(C(=O)NCC(c3cccs3)N3CCOCC3)c2)cc1 (centres undefined)	.	.	.	.	.	/	/
SMILES	SENP6 block	SENP1 FRET inh	SENP8 block-1	SENP7 block	SENP8 block-2	SENP1 conf	SENP1 kin conf
O=[N+]([O-])c1cccc(/C=C/c2nc(C=Nc3ccccc3)c(O)o2)c1	.	33	.	.	.	.	.
CCCOc1ccc(NC(=O)CC2Nc3ccccc3NC2=O)cc1 (centres undefined)	.	.	.	.	.	/	/
Cn1c(=O)oc2cc(S(=O)(=O)N3CCN(c4ccc(F)cc4)CC3)ccc21	.	37	.	.	.	.	.
O=C(CSc1n[nH]c(=O)n1C1CC1)Nc1ccc(F)c(Cl)c1	.	44.0	.	.	.	.	.
Nc1ccc2c(c1)C(=O)N(CC1CCCO1)C2=O (centres undefined)	.	62	.	.	.	65	48
COc1ccc(OC)c(NC(=O)c2cnn(-c3ccccc3)c2C)c1	.	.	.	.	.	/	/
CCNC(=O)C1CCCN(C(=O)c2ccccc2)CC1 (centres undefined)	/	.	.	/	/	/	/
